Columns and labels:
[1] = tested on: Hh signaling in Sufu-/- MEFs; assay: Gli1 and Ptc1 mRNA transcripts in Sufu-/- mouse embryonic fibroblasts; assay type: cell-based; conditions: 10 μM, normalized to GAPDH
[2] = tested on: Hh signaling (Shh-Light2 cells); assay: Gli-luciferase reporter in Shh-Light2 cells stimulated with Shh; assay type: cell-based, mouse; conditions: for Shh-responsive Gli-luciferase reporter activity: stimulated with Shh conditioned medium, significant starting at 1 μM
Outline: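 Mouse Shh-Light2 Gli-responsive luciferase reporter cells were stimulated with Shh conditioned medium and then treated with increasing concentrations of test compound. Luciferase output was read as relative luciferase units (RLU), n = 4 per condition, reported as mean ± SEM with p-values.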

[3] = tested on: Hh-target gene Patched (Ptc)-1 expression; assay: Whole-mount in situ hybridization for Ptc1 in zebrafish embryos; assay type: in vivo; conditions: 1 μM; 12 hpf and 48 hpf
[4] = tested on: PDE4D3-induced Hh signaling (Shh-Light2 cells); assay: Hh reporter activity in Shh-Light2 cells transfected with PDE4D3; assay type: cell-based, mouse; conditions: 5 μM
Outline: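 Hh reporter cells were transiently transfected with wild-type PDE4D3, dominant-negative PDE4D3 or empty pCS2 vector as control. Wild-type transfectants received 5 μM test compound. Reporter activity is reported as mean ± SEM and compared with vector control or untreated wild-type transfectants.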

[5] = tested on: Gli2FL nuclear accumulation; assay: Western blot of nuclear full length Gli2 in SAG-stimulated NIH3T3 cells; assay type: cell-based; conditions: SAG 100 nM 1.5 h; Egm 10 μM, FSK 30 μM
Outline: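 NIH3T3 cells were left unstimulated or stimulated with SAG (100 nM, 1.5 h), alone or with test compound (10 μM) or forskolin (30 μM), then fractionated. Full-length Gli2 was blotted in nuclear (Lamin-A/C control, n = 4) and whole-cell (α-tubulin control, n = 2) fractions. Output was the ratio of normalized nuclear to normalized whole-cell Gli2.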

442 kinases = assay: Counter-screen, kinase panel
21 phosphatases = assay: Counter-screen, phosphatase panel
PDE10A2 = PDE10A2 (Homo sapiens, UniProt Q9Y233); assay: PDE dose-response assay, PDE10A2; assay type: biochemical
[6] = tested on: Gli2-driven Gli-Luc activity; assay: Gli-Luc activity in cells transiently overexpressing Gli2; assay type: cell-based; conditions: transient Gli2 overexpression
PDE3A = PDE3A (Homo sapiens, UniProt Q14432); assay: PDE dose-response assay, PDE3A; assay type: biochemical
PDE4D3 = PDE4D3 (Homo sapiens, UniProt Q08499); assay: PDE dose-response assay, PDE4D3; assay type: biochemical
PKA [7] = assay: Western blot of phospho-T197-PKA in NIH3T3 whole cell lysates; assay type: cell-based; conditions: SAG 20 nM plus 5 μM compound
Outline: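 NIH3T3 cells were left unstimulated or treated with SAG (20 nM), with or without test compound (5 μM). Whole-cell lysates were immunoblotted for phospho-T197 PKA catalytic subunit, with α-tubulin as loading control.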

Smo = Smo (Homo sapiens, UniProt Q99835); assay type: binding; conditions: 5 nM BODIPY-cyclopamine; concentrations up to 10 μM
[8] = tested on: Hh signaling (Shh-Light2 cells); assay: Gli-Luc reporter stimulated with Smo agonist purmorphamine; assay type: cell-based, mouse; conditions: purmorphamine 3 μM; significant starting at 0.5 μM
PDE11A4 = PDE11A4 (Homo sapiens, UniProt Q9HCR9); assay: PDE dose-response assay, PDE11A4; assay type: biochemical
PKA [9] = assay: Immunostaining of phospho-T197-PKA in NIH3T3 cells; assay type: cell-based; conditions: SAG 20 nM plus 5 μM compound
[10] = tested on: Gli3FL to Gli3R processing; assay: Western blot of Gli3 processing in SAG-stimulated C3H10T1/2 cells; assay type: cell-based; conditions: SAG 100 nM 24 h; Egm 10 μM, FSK 30 μM
Outline: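 C3H10T1/2 cells were left unstimulated or stimulated with SAG (100 nM, 24 h), alone or with test compound (10 μM) or forskolin (30 μM). Whole-cell lysates were immunoblotted for full-length and repressor Gli3, with α-tubulin as loading control and infrared detection; n = 3.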

PDE super-family members = assay: In vitro PDE activity screen across PDE super-family members; assay type: biochemical; conditions: 20 μM; PDE4D3 and three other members
[11] = tested on: BMP (Bone Morphogenic Protein) signaling; assay: BMP developmental signaling pathway test; assay type: cell-based
[12] = tested on: primary cilium of NIH3T3 cells; assay: Cilium structure and IFT88 in NIH3T3 cells; assay type: cell-based
[13] = tested on: Gli2 ciliary localization in MEFs; assay: Gli2 trafficking to primary cilium in SAG-stimulated MEFs; assay type: cell-based, mouse; conditions: co-treatment SAG 20 nM and 5 μM compound

Sequence of PDE4D3 (Q08499 1-673 isoform Q08499-2): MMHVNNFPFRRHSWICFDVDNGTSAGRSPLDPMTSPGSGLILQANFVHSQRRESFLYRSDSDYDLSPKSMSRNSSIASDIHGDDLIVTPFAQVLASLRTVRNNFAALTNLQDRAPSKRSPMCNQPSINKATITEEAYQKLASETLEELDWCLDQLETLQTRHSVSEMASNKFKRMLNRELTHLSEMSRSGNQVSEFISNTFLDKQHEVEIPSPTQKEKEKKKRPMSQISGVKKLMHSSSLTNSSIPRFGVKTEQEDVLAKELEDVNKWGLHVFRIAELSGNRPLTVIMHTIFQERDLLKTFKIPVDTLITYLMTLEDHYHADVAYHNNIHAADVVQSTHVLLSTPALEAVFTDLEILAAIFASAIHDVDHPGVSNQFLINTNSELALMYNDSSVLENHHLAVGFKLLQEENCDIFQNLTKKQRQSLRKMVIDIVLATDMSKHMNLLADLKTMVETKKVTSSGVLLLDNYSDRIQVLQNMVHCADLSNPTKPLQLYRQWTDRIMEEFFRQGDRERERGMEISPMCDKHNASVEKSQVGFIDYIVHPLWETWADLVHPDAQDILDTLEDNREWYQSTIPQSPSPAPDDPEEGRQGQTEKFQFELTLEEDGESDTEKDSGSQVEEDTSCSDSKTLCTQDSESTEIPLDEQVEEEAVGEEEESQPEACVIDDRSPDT
Sequence of Smo (Q99835 28-787): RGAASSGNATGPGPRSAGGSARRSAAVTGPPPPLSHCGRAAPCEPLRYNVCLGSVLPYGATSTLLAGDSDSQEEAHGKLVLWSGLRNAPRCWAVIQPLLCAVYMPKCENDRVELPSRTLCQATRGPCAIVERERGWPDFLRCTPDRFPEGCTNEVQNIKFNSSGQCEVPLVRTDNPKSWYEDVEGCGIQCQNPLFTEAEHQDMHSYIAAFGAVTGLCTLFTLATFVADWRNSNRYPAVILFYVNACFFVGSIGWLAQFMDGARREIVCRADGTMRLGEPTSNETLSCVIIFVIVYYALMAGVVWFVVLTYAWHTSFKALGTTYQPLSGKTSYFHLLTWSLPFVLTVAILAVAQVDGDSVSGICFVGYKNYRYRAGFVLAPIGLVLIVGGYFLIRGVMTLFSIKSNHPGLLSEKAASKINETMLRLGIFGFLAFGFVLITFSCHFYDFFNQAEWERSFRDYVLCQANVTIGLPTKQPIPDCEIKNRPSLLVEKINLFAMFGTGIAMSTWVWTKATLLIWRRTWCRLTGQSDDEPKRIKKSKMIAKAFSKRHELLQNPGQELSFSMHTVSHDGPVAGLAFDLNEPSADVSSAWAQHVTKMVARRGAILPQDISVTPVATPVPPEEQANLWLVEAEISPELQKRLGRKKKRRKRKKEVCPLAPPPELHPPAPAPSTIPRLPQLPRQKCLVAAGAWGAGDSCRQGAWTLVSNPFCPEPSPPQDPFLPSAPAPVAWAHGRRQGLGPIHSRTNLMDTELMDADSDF
Sequence of PDE3A (Q14432 whole entry, species assumed): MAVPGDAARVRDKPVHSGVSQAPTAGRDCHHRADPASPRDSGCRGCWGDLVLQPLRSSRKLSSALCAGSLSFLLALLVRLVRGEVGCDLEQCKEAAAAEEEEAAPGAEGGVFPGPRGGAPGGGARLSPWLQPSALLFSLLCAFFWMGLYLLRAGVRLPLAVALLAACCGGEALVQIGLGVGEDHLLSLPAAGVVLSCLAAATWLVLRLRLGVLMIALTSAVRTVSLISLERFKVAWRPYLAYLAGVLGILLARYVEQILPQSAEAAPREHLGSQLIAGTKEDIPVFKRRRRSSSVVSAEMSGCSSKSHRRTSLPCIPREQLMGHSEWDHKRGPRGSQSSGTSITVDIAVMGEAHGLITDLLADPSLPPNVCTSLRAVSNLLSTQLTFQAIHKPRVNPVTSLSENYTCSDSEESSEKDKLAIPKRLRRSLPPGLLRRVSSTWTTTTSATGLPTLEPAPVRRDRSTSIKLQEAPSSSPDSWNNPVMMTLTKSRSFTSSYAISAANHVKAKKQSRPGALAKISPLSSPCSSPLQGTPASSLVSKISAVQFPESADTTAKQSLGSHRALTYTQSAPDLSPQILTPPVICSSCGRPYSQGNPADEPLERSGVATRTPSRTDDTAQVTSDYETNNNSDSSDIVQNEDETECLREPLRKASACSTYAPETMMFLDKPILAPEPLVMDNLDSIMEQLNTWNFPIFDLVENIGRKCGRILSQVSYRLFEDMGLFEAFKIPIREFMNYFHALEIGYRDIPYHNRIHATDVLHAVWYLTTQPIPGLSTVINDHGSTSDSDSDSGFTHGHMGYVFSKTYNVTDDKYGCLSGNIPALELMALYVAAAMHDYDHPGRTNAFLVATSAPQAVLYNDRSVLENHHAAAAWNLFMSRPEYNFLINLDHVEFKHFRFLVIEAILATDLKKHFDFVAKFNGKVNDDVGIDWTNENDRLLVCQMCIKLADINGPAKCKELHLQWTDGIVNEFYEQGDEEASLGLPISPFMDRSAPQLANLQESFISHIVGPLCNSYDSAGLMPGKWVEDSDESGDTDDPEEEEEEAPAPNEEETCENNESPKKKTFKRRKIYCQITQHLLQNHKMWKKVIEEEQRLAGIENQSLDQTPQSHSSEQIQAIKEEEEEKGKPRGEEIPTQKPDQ
Sequence of PDE10A2 (Q9Y233 267-1055, species assumed): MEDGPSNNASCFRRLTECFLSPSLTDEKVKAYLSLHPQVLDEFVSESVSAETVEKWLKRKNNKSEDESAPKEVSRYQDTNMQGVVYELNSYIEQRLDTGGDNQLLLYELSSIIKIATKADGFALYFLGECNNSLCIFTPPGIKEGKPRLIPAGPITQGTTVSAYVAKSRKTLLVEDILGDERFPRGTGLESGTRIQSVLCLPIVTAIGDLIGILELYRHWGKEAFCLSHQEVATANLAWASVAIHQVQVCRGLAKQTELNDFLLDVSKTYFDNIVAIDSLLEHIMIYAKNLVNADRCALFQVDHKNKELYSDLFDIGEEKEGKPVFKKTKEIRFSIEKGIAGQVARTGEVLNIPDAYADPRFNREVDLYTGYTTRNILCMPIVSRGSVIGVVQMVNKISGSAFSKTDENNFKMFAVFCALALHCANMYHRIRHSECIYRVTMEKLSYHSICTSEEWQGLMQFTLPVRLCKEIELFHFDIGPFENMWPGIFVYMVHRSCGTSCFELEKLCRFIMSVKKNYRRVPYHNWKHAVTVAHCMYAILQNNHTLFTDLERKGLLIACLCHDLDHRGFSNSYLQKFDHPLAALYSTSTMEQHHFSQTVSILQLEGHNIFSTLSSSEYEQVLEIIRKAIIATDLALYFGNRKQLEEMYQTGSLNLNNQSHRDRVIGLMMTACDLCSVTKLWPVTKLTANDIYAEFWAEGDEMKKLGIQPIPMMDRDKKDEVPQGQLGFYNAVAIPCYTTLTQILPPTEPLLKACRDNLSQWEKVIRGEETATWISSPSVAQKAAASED
Sequence of PDE11A4 (Q9HCR9 whole entry, species assumed): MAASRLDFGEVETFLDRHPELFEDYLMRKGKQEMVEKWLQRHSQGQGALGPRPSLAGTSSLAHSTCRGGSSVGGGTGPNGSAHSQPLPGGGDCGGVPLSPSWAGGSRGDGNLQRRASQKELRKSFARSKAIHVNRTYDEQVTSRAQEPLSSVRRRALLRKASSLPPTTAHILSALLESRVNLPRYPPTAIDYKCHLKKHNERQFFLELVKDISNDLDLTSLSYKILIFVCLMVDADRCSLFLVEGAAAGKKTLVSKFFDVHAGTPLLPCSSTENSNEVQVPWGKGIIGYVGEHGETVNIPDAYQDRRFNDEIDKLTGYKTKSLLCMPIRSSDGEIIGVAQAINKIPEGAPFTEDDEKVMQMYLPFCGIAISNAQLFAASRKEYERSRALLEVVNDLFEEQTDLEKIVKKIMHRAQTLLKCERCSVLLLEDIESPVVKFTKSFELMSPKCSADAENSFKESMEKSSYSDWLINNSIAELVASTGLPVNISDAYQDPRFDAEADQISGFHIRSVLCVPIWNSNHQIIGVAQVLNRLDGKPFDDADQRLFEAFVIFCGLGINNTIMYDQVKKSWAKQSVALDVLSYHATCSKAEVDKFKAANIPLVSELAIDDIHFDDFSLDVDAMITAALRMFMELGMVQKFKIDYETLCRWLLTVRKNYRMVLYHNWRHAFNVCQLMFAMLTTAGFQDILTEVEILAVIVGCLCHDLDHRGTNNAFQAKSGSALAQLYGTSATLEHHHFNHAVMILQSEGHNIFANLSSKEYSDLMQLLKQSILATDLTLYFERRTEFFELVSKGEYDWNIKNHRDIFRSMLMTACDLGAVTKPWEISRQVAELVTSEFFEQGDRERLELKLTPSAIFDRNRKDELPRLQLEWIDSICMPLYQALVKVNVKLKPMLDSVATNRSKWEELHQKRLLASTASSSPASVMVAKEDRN

With CC1=C2C[C@H]3[C@@H](CC=C4C[C@@H](O)CC[C@@]43C)[C@@H]2CC[C@]12O[C@@H]1C[C@H](C)CN[C@H]1[C@H]2C [cyclopamine, reference compound] the Gli1 transcription level [1] was “no inhibition” and the Ptc1 transcription level [1] was “no inhibition”.
In the case of C=C(C)Cn1c(SCC(=O)c2cccs2)nc2sc3c(c2c1=O)CCCC3 [eggmanone, 3-(2-methylallyl)-2-((2-oxo-2-(thiophen-2-yl)ethyl)thio)-5,6,7,8-tetrahydrobenzo[4,5]thieno[2,3-d]pyrimidine-4(3H)-one], the “Shh-responsive Gli-luciferase reporter activity” value [2] is reported as “inhibited Hh-inducible Gli-responsive luciferase (Gli-Luc) activity in a dose-dependent manner”, the “Ptc1 expression in adaxial cells, pectoral fin fields and somites” value [3] is reported as “abrogation of the Hh-target gene Patched (Ptc)-1 expression” and the “Hh reporter activity induced by wild type PDE4D3 overexpression” value [4] is reported as “abolished”. For the same compound, the “nuclear accumulation of Gli2FL” value [5] was “inhibited”, the “inhibition of kinases in panel” value (442 kinases) was at most 50% and the “inhibition of phosphatases in panel” value (21 phosphatases) was at most 50%. The Gli1 transcription level [1] was “significantly reduced”, the Ptc1 transcription level [1] was “significantly reduced” and the IC50 (PDE10A2) was 3.05 µM. For the same compound, the “Gli-Luc activity in cells overexpressing Gli2” value [6] was “retained Gli-Luc activity”, the IC50 (PDE3A) was 3 µM and the IC50 (PDE4D3) was 72 nM. The “selectivity for PDE4D3 over other PDEs” value (PDE4D3; versus PDE3A, PDE10A2, PDE11A4) was 40- to 50 fold, the “p-PKA levels in whole cell lysates” value (PKA [7]) was “no significant increase” and the “competition for Smo binding with BODIPY-cyclopamine” value (Smo) was “failed to compete”. The “purmorphamine-induced Gli-Luc reporter activity” value [8] was “inhibited purmorphamine-induced (3 μM) Gli-Luc reporter activity in a dose-dependent manner”, the IC50 (PDE11A4) was 4.08 µM and the “phospho-T197-PKA at base of primary cilium / basal body” value (PKA [9]) was “significant increase in PKA activity at the base of the primary cilium”. For the same compound, the Gli3R formation [10] was “restored Gli3R formation”, the “inhibition of PDE activity” value (PDE super-family members) was at least 50% and the “effect on BMP signaling” value [11] was “not perturbed”. The “ciliary transport protein IFT88” value [12] was “remained intact”, the “cilium structure (Arl13b staining)” value [12] was “unaffected” and the “Gli2 localization to primary cilium” value [13] was “properly localized to the proximal tip of the cilium”.
For C=C[C@@]1(C)CC(=O)[C@]2(O)[C@@]3(C)[C@@H](O)CCC(C)(C)[C@@H]3[C@H](O)[C@H](OC(C)=O)[C@@]2(C)O1 [forskolin, reference compound], the “nuclear accumulation of Gli2FL” value [5] was “inhibited” and the Gli3R formation [10] was “restored Gli3R formation”.
In the case of COc1ccc(C2CNC(=O)C2)cc1OC1CCCC1 (stereo not drawn) [rolipram], the “potency in Gli-Luc reporter assay relative to eggmanone” value ([2]; stimulated with Shh) is reported as “lower potency than eggmanone” and the “Shh-responsive Gli-luciferase reporter activity” value [2] is reported as “did reduce Hh signaling levels”.

Source: article PMC4394042 (Cell reports, 2015)
